Experimental data from ChEMBL document CHEMBL1133087, “Radioiodinated N-(2-diethylaminoethyl)benzamide derivatives with high melanoma uptake: structure-affinity relationships, metabolic fate, and intracellular localization” (J Med Chem, 2000).

How the values were obtained:
Mus musculus [1] = assay: Biodistribution was studied by injecting intravenously into C57B1/6 mice bearing subcutaneously transplanted B16 melanoma after 1 hr.; type: ADME, organism-based; details: in vivo, iv
[2] = The lipophilicity was measured in an octanol/water system at pH 7.4.; type: physicochemical
How it was run: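 HPLC-purified no-carrier-added radioiodinated benzamide was added to 0.067 M phosphate buffer at pH 7.4 with an equal volume of 1-octanol. The mixture was vortexed to equilibrium, centrifuged and the phases separated. Each phase was γ-counted, with log P = log(cpm octanol/cpm buffer).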

Mus musculus [3] = assay: Biodistribution was studied by injecting intravenously into C57B1/6 mice bearing subcutaneously transplanted B16 spleen after 1 hr.; type: ADME, organism-based; details: in vivo, iv
Mus musculus [4] = assay: Biodistribution was studied by injecting intravenously into C57B1/6 mice bearing subcutaneously transplanted B16 blood after 1 hr.; type: ADME, organism-based; details: in vivo, iv
Mus musculus [5] = assay: Biodistribution was studied by injecting intravenously into C57B1/6 mice bearing subcutaneously transplanted B16 heart after 6 hr.; type: ADME, organism-based; details: in vivo, iv
Mus musculus [6] = assay: Biodistribution was studied by injecting intravenously into C57B1/6 mice bearing subcutaneously transplanted B16 muscle after 1 hr.; type: ADME, organism-based, Muscle tissue; details: in vivo, iv
Mus musculus [7] = assay: Biodistribution was studied by injecting intravenously into C57B1/6 mice bearing subcutaneously transplanted B16 muscle after 6 hr.; type: ADME, organism-based, Muscle tissue; details: in vivo, iv
Mus musculus [8] = assay: Biodistribution was studied by injecting intravenously into C57B1/6 mice bearing subcutaneously transplanted B16 […] after 6 hr.; type: ADME, organism-based; details: in vivo, iv
Mus musculus [9] = assay: Biodistribution was studied by injecting intravenously into C57B1/6 mice bearing subcutaneously transplanted B16 kidney after 1 hr.; type: ADME, organism-based; details: in vivo, iv
Mus musculus [10] = assay: Biodistribution was studied by injecting intravenously into C57B1/6 mice bearing subcutaneously transplanted B16 kidney after 6 hr.; type: ADME, organism-based; details: in vivo, iv
Mus musculus [11] = assay: Biodistribution was studied by injecting intravenously into C57B1/6 mice bearing subcutaneously transplanted B16 liver after 1 hr.; type: ADME, organism-based; details: in vivo, iv
Mus musculus [12] = assay: Biodistribution was studied by injecting intravenously into C57B1/6 mice bearing subcutaneously transplanted B16 liver after 6 hr.; type: ADME, organism-based; details: in vivo, iv
Mus musculus [13] = assay: Biodistribution was studied by injecting intravenously into C57B1/6 mice bearing subcutaneously transplanted B16 lung after 1 hr.; type: ADME, organism-based; details: in vivo, iv
Mus musculus [14] = assay: Biodistribution was studied by injecting intravenously into C57B1/6 mice bearing subcutaneously transplanted B16 lung after 6 hr.; type: ADME, organism-based; details: in vivo, iv
Mus musculus [15] = assay: Biodistribution was studied by injecting intravenously into C57B1/6 mice bearing subcutaneously transplanted B16 melanoma after 6 hr.; type: ADME, organism-based; details: in vivo, iv
Mus musculus [16] = assay: Biodistribution was studied by injecting intravenously into C57B1/6 mice bearing subcutaneously transplanted B16 blood after 6 hr.; type: ADME, organism-based; details: in vivo, iv
Mus musculus [17] = assay: Biodistribution was studied by injecting intravenously into C57B1/6 mice bearing subcutaneously transplanted B16 brain after 1 hr.; type: ADME, organism-based; details: in vivo, iv
Mus musculus [18] = assay: Biodistribution was studied by injecting intravenously into C57B1/6 mice bearing subcutaneously transplanted B16 brain after 6 hr.; type: ADME, organism-based; details: in vivo, iv
Mus musculus [19] = assay: Biodistribution was studied by injecting intravenously into C57B1/6 mice bearing subcutaneously transplanted B16 heart after 1 hr.; type: ADME, organism-based; details: in vivo, iv
Mus musculus [20] = assay: Amount of urinary radioactivity collected within 4 hr after iv injection into C57B1/6 mice was analyzed by RP-HPLC.; type: ADME, organism-based, Urine; details: in vivo
B16 [21] = assay: Binding of radioiodinated compound in B16 cells as a function of specific activity for blood at 1 hr after injecting at 1.5(umol/mouse).; type: functional
How it was run: (§1)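 C57Bl/6 mice carried subcutaneous B16 melanoma. Melanoma and blood radioactivity were measured by γ-counting at 1 or 6 h and expressed as % ID/g (mean, n = 3).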

B16 [22] = assay: Binding of radioiodinated compound in B16 cells as a function of specific activity for blood at 1 hr after injecting at 1.5*10e-3 (uMol/mouse).; type: functional; how it was run: as §1
B16 [23] = assay: Binding of radioiodinated compound in B16 cells as a function of specific activity for blood at 1 hr after injecting at 1.8*10e-6 (uMol/mouse).; type: functional; how it was run: as §1
B16 [24] = assay: Binding of radioiodinated compound in B16 cells as a function of specific activity for blood at 6 hr after injecting at 1.5(umol/mouse).; type: functional; how it was run: as §1
B16 [25] = assay: Binding of radioiodinated compound in B16 cells as a function of specific activity for blood at 6 hr after injecting at 1.5*10e-3 (uMol/mouse); type: functional; how it was run: as §1
B16 [26] = assay: Binding of radioiodinated compound in B16 cells as a function of specific activity for blood at 6 hr after injecting at 1.8*10e-6 (uMol/mouse).; type: functional; how it was run: as §1
B16 [27] = assay: Binding of radioiodinated compound in B16 cells as a function of specific activity for melanoma after 1 hr injecting at 1.8*10e-6 (uMol/mouse).; type: functional; how it was run: as §1
B16 [28] = assay: Binding of radioiodinated compound in B16 cells as a function of specific activity for melanoma at 1 hr after injecting at 1.5(umol/mouse).; type: functional; how it was run: as §1
B16 [29] = assay: Binding of radioiodinated compound in B16 cells as a function of specific activity for melanoma at 1 hr after injecting at 1.5*10e-3 (uMol/mouse).; type: functional; how it was run: as §1
B16 [30] = assay: Binding of radioiodinated compound in B16 cells as a function of specific activity for melanoma at 6 hr after injecting at 1.5(umol/mouse).; type: functional; how it was run: as §1
B16 [31] = assay: Binding of radioiodinated compound in B16 cells as a function of specific activity for melanoma at 6 hr after injecting at 1.5*10e-3 (uMol/mouse).; type: functional; how it was run: as §1
B16 [32] = assay: Binding of radioiodinated compound in B16 cells as a function of specific activity for melanoma at 6 hr after injecting at 1.8*10e-6 (uMol/mouse).; type: functional; how it was run: as §1
[33] = Selectivity parameter calculated as the mean of 8 melanoma / non target tissue ratio at 1 hr postinjection; type: functional
How it was run: (§2)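 Tissue radioactivity was γ-counted as % ID/g. Selectivity (M/NTT) is the mean of the 8 melanoma/nontarget tissue ratios: blood, heart, lung, spleen, liver, kidney, muscle and brain. n = 3.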

[34] = Selectivity parameter calculated as the mean of 8 melanoma / non target tissue ratio at 6 hr postinjection; type: functional; how it was run: as §2
Mus musculus [35] = assay: Biodistribution was studied by injecting intravenously into C57B1/6 mice bearing subcutaneously transplanted B16 blood after 24 hr; type: ADME, organism-based; details: in vivo, iv
Mus musculus [36] = assay: Biodistribution was studied by injecting intravenously into C57B1/6 mice bearing subcutaneously transplanted B16 muscle after 24 hr.; type: ADME, organism-based, Muscle tissue; details: in vivo, iv
Mus musculus [37] = assay: Biodistribution was studied by injecting intravenously into C57B1/6 mice bearing subcutaneously transplanted B16 spleen after 24 hr.; type: ADME, organism-based; details: in vivo, iv
Mus musculus [38] = assay: Biodistribution was studied by injecting intravenously into C57B1/6 mice bearing subcutaneously transplanted B16 kidney after 24 hr.; type: ADME, organism-based; details: in vivo, iv
Mus musculus [39] = assay: Biodistribution was studied by injecting intravenously into C57B1/6 mice bearing subcutaneously transplanted B16 liver after 24 hr.; type: ADME, organism-based; details: in vivo, iv
Mus musculus [40] = assay: Biodistribution was studied by injecting intravenously into C57B1/6 mice bearing subcutaneously transplanted B16 lung after 24 hr.; type: ADME, organism-based; details: in vivo, iv
Mus musculus [41] = assay: Biodistribution was studied by injecting intravenously into C57B1/6 mice bearing subcutaneously transplanted B16 melanoma after 24 hr.; type: ADME, organism-based; details: in vivo, iv
Mus musculus [42] = assay: Biodistribution was studied by injecting intravenously into C57B1/6 mice bearing subcutaneously transplanted B16 brain after 24 hr.; type: ADME, organism-based; details: in vivo, iv
Mus musculus [43] = assay: Biodistribution was studied by injecting intravenously into C57B1/6 mice bearing subcutaneously transplanted B16 heart after 24 hr.; type: ADME, organism-based; details: in vivo, iv

Compound	ID/g (Mus musculus [1])	logD [2]	ID/g (Mus musculus [3])	ID/g (Mus musculus [4])	ID/g (Mus musculus [5])	ID/g (Mus musculus [6])	ID/g (Mus musculus [7])	ID/g (Mus musculus [8])	ID/g (Mus musculus [9])	ID/g (Mus musculus [10])	ID/g (Mus musculus [11])	ID/g (Mus musculus [12])	ID/g (Mus musculus [13])	ID/g (Mus musculus [14])	ID/g (Mus musculus [15])	ID/g (Mus musculus [16])	ID/g (Mus musculus [17])	ID/g (Mus musculus [18])	ID/g (Mus musculus [19])	ID (Mus musculus [20])	other results
CCN(CC)CCNC(=O)c1cc(I)c(N)cc1OC	4.66%	1.62	2%	1.93%	0.45%	0.61%	0.28%	1.57%	6.89%	3.95%	4.92%	3.43%	3.12%	1.06%	6.92%	0.85%	0.18%	0.08%	1.17%		
CCN(CC)CCNC(=O)c1ccc(OC)c(I)c1	6.5%	1.13	0.39%	0.2%	0.05%	0.19%	0.03%	0.05%	0.93%	0.17%	2.62%	0.29%	0.69%	0.09%	4.14%	0.04%	0.1%	0.01%	0.25%	82%	ID/g (B16 [21]): 0.78%; ID/g (B16 [22]): 1.03%; ID/g (B16 [23]): 0.2%; ID/g (B16 [24]): 0.29%; ID/g (B16 [25]): 0.24%; ID/g (B16 [26]): 0.04%; ID/g (B16 [27]): 6.5%; ID/g (B16 [28]): 5.41%; ID/g (B16 [29]): 4.86%; ID/g (B16 [30]): 3.72%; ID/g (B16 [31]): 5.27%; ID/g (B16 [32]): 4.14%; Ratio [33]: 24; Ratio [34]: 129
CCN(CC)CCNC(=O)c1ccc(NC(C)=O)c(I)c1	6.21%	1.34	5.62%	6.5%	0.58%	1.81%	0.44%	1.39%	6.46%	1.22%	4.05%	0.77%	7.98%	1.82%	1.2%	1.51%	0.48%	0.09%	3.19%		
CCN(CC)CCNC(=O)c1cc(Br)c(N)c(I)c1OC	16.61%	1.81	5.06%	2.32%	0.94%	0.94%	0.43%	1.84%	4.53%	2.08%	11.32%	9.61%	3.16%	2.07%	16.48%	1.86%	0.64%	0.15%	1.91%	34%	ID/g (Mus musculus [35]): 0.19%; ID/g (Mus musculus [36]): 0.01%; ID/g (Mus musculus [37]): 0.38%; ID/g (Mus musculus [38]): 0.46%; ID/g (Mus musculus [39]): 4.54%; ID/g (Mus musculus [40]): 0.26%; ID/g (Mus musculus [41]): 8.02%; ID/g (Mus musculus [42]): 0.02%; ID/g (Mus musculus [43]): 0.13%
